# Data from ChEMBL document CHEMBL4765251, “Efficient identification of novel anti-glioma lead compounds by machine learning models” (Eur J Med Chem, 2020).
# pEC50: −log10 of the molar value.
# Assays:
# Astrocyte = assay: Cytotoxicity against Wistar rat astrocytes assessed as cell growth inhibition at 100 uM measured after 72 hrs by SRB assay; format: cell-based
# U-251 = assay: Antiproliferative activity against human U251MG cells assessed as cell growth inhibition measured after 72 hrs by SRB assay; format: functional, cell-based; conditions: U-251, 72 h
# C6 = assay: Antiproliferative activity against rat C6 cells assessed as cell growth inhibition measured after 72 hrs by SRB assay; format: functional, cell-based; conditions: C6, 72 h
# [1] = Cytotoxicity against Wistar rat astrocytes assessed as cell growth inhibition measured after 72 hrs by SRB assay; format: cell-based, Astrocyte
# Outline: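 Primary astrocytes taken from the cortex of 2-day-old Wistar rats by mechanical dissociation, grown on poly-L-lysine in high-glucose DMEM and treated at 90% confluence (12-15 days). Exposed to 0.1-100 µM for 72 h, then SRB assay with absorbance read at 510 nm against DMSO controls. Mean ± SD of three independent assays.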
# [2] = Selectivity index, ratio of CC50 for Wistar rat astrocytes to EC50 for human U-251 MG cells
# Outline: (§1)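 Selectivity index is astrocyte CC50 divided by the glioma-line EC50, both from 72 h SRB assays. No index is given when astrocyte cytotoxicity could not be calculated at the highest concentration tested.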
# [3] = Selectivity index, ratio of CC50 for Wistar rat astrocytes to EC50 for human U87MG cells; outline: as §1
# U-87 MG = assay: Antiproliferative activity against human U87MG cells assessed as cell growth inhibition measured after 72 hrs by SRB assay; format: functional, cell-based, U-87MG ATCC
# Outline: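 U87MG human glioma cells grown in DMEM with 10% FBS at 37 °C, used up to 30 passages and treated at 40-50% confluence. Exposed to 0.1-100 µM for 72 h, with DMSO at most 0.1% final. TCA-fixed, stained with SRB, dye solubilized in Tris pH 10.5, read at 510 nm, expressed as % of DMSO controls. Mean ± SD of three independent assays.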
# [4] = Selectivity index, ratio of CC50 for Wistar rat astrocytes to EC50 for rat C6 cells; outline: as §1
# Rattus norvegicus = species: Rattus norvegicus; assay: Inhibition of TrxR in rat liver assessed as reduction in TNB formation using DTNB and NADPH as substrate at 100 uM preincubated with enzyme for 15 mins followed by NADPH addition by absorbance based analysis; format: tissue-based
# Outline: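 TrxR activity was measured at 37 °C in 100 mM potassium phosphate pH 7.0 with 2 mg/mL DTNB and 0.01 mg/mL enzyme. Enzyme was preincubated for 15 min with compound or DMSO, then the reaction was started with 0.2 mg/mL NADPH. TNB formation was followed at 412 nm (ε 13.6 mM-1 cm-1). Assays were run in duplicate, with enzyme-free blanks subtracted.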
pEC50 (U-251),pEC50 (U-87 MG),inhibition (Rattus norvegicus),SMILES,Activity (Astrocyte),pEC50 (C6),CC50 at 72 h [1],Ratio CC50/EC50 [2],Ratio CC50/EC50 [3],Ratio CC50/EC50 [4]
< 4.30,,,Cc1ccc(N2C(=O)CC(Sc3ncccc3C(=O)O)C2=O)cc1Cl (stereo not given),Non-Toxic,< 4.30,,,,
< 4.30,,,Cc1ccc(S(=O)(=O)CC(=O)c2cccc([N+](=O)[O-])c2)cc1,Non-Toxic,< 4.30,,,,
< 4.30,,,CN(C)c1ccc(/C=C/C(=O)c2ccc(-c3ccccc3)cc2)cc1,Non-Toxic,4.31,,,,
4.69,,,O=C(/C=C/c1cccc([N+](=O)[O-])c1)c1ccc(N2CCCCC2)cc1,Non-Toxic,4.49,,,,
4.44,4.45,,O=C(/C=C/c1ccc([N+](=O)[O-])o1)c1ccc(N2CCCC2)cc1,,4.79,65.8 µM,1.8,1.8,4
4.61,,,O=C(/C=C/c1ccc([N+](=O)[O-])o1)c1ccc(-c2ccccc2)cc1,Non-Toxic,4.75,,,,
< 4.30,,,Cc1ccc(S(=O)(=O)/N=C/c2ccc(F)cc2)cc1,Non-Toxic,4.31,,,,
4.67,4.90,,O=C(/C=C/c1ccc([N+](=O)[O-])o1)c1ccc(Br)cc1,,5.57,85.4 µM,3.9,6.7,31.6
5.03,5.00,,O=C(/C=C/c1ccc([N+](=O)[O-])s1)c1ccc(-n2ccnc2)cc1,,5.72,40.4 µM,4.3,4,21.3
4.62,4.35,,CSc1ccc(C(=O)/C=C/c2ccco2)cc1,,4.84,98 µM,,,
5.19,4.91,60.4%,CCCCc1ccc(C(=O)/C=C/c2ccco2)cc1,,5.08,> 100 µM,,,
< 4.30,,,Cc1ccc(S(=O)(=O)CC(=O)c2ccc(Cl)cc2Cl)cc1,Non-Toxic,< 4.30,,,,
4.63,4.72,,Cc1ccc(C(=O)/C=C/c2ccco2)cc1,,5.11,> 100 µM,,,
< 4.30,,,O=C(/C=C/c1ccc([N+](=O)[O-])o1)c1ccc(N2CCCCC2)cc1,Non-Toxic,4.31,,,,
5.36,5.02,,O=C(/C=C/c1ccc([N+](=O)[O-])o1)c1ccc(C2CCCCC2)cc1,,5.29,57.2 µM,13,6,11.2
4.79,4.49,3.6%,CC(C)(C)c1ccc(C(=O)/C=C/c2ccco2)cc1,,4.73,88.7 µM,,,
4.35,,,CC(C)(C)c1ccc(C(=O)/C=C/c2ccc([N+](=O)[O-])o2)cc1,Non-Toxic,4.54,,,,
< 4.30,,,Cc1nonc1C(=O)c1no[n+]([O-])c1C(=O)c1nonc1C,Non-Toxic,< 4.30,,,,

pEC50 (U-251),pEC50 (U-87 MG),inhibition (Rattus norvegicus),SMILES,Activity (Astrocyte),pEC50 (C6),CC50 at 72 h [1],Ratio CC50/EC50 [2],Ratio CC50/EC50 [3],Ratio CC50/EC50 [4]
< 4.30,,,O=C(/C=C/c1ccc(Cl)s1)c1ccc(N2CCCCC2)cc1,Non-Toxic,4.44,,,,
5.00,4.98,,CCC(=O)Oc1cccc2ccc(/C=C/c3ccccc3[N+](=O)[O-])nc12,,5.20,55.2 µM,5.4,5.3,8.7
4.67,4.87,,COc1ccc(/C=C/C(=O)c2cccc(I)c2)cc1,,4.84,> 100 µM,>4.7,>7.5,>6.8
< 4.30,,,O=C(CS(=O)(=O)c1ccccc1)c1cc2ccccc2o1,Non-Toxic,< 4.30,,,,
< 4.30,,,CC(C)Oc1ccc(C(=O)NC(=S)Nc2cccc3ccccc23)cc1,Non-Toxic,< 4.30,,,,
4.45,,,O=C(/C=C/c1ccc(Cl)s1)c1ccc(-n2ccnc2)cc1,Non-Toxic,4.84,,,,
< 4.30,,,O=C(/C=C/c1ccco1)c1ccc(N2CCOCC2)cc1,Non-Toxic,4.63,,,,
< 4.30,,,CC(=O)c1ccc(NCCC(=O)c2cccs2)cc1,Non-Toxic,4.33,,,,
< 4.30,,,COc1ccc(/C=C/C(=O)c2ccc(-c3ccccc3)cc2)cc1,Non-Toxic,< 4.30,,,,
4.42,5.01,,C[N+](=O)c1ccc(/C=C/C(=O)c2ccc(N3CCOCC3)cc2)o1,,5.18,75.8 µM,2,7.7,11.5
4.49,,,COc1ccc(/C=C/C(=O)c2cccc(Br)c2)cc1,Non-Toxic,4.65,,,,
4.65,4.87,,O=C(/C=C/c1ccc([N+](=O)[O-])o1)c1ccc(-n2ccnc2)cc1,,5.46,45.3 µM,2,3.4,12.9
4.85,5.41,56.4%,CSc1ccc(C(=O)/C=C/c2ccc([N+](=O)[O-])o2)cc1,,5.80,28.4 µM,2,7.3,17.7
4.78,5.31,0%,O=C(/C=C/c1ccc([N+](=O)[O-])o1)c1ccc(N2CCNCC2)cc1,,5.82,44.3 µM,2.6,9,29.5
< 4.30,,,O=C(/C=C/c1ccc([N+](=O)[O-])cc1)c1ccc(N2CCCCC2)cc1,Non-Toxic,< 4.30,,,,
4.58,,,O=C(/C=C/c1ccco1)c1ccc(C2CCCCC2)cc1,Non-Toxic,< 4.30,,,,
4.90,5.28,,O=C(/C=C/c1ccc([N+](=O)[O-])o1)c1ccc(I)cc1,,5.68,68.2 µM,5.4,13.1,32.5

SMILES,pEC50 (U-251),pEC50 (U-87 MG),inhibition (Rattus norvegicus),Activity (Astrocyte),pEC50 (C6),CC50 at 72 h [1],Ratio CC50/EC50 [2],Ratio CC50/EC50 [3],Ratio CC50/EC50 [4]
Cc1no[n+]([O-])c1C(=O)c1no[n+]([O-])c1C(=O)c1no[n+]([O-])c1C,< 4.30,,,Non-Toxic,< 4.30,,,,
